From ChEMBL document CHEMBL1141128, “Structure-activity relationship study on a simple cationic peptide motif for cellular delivery of antisense peptide nucleic acid” (J Med Chem, 2005) come the findings set out here.

Series [1] concerns CD40 mRNA. Kind of series: […] CD40 expression in BCL1 cells treated with 3 uM peptide nucleic acid (PNA)conjugate; n=3. Conditions: Mus musculus. In kind it is functional, cell-based. In short, it runs like this: (§1)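 Mouse BCL1 cells in DMEM with 10% FBS, given conjugate at 1, 3 or 10 μM by free uptake (no transfection agent) for 3 days. Cells trypsinised and stained 1 h with FITC anti-CD40 (HM40-3) or isotype control, then surface CD40 read by flow cytometry. Results are % untreated control, mean ± SD, n = 3.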

Series [2] concerns CD40 mRNA. As to the kind of experiment: […] CD40 expression in BCL1 cells treated with 1 uM peptide nucleic acid (PNA)conjugate; n=3. Format: functional, cell-based. The following applies: Mus musculus. A digest of the protocol: as §1
The subject of series [3] is CD40 mRNA. As to the kind of experiment: […] CD40 expression in BCL1 cells treated with 10 uM peptide nucleic acid (PNA)conjugate; n=3. Format: functional, cell-based. The following applies: Mus musculus. In short, it runs like this: as §1
Series [4] is described as follows: Half-life of the conjugate when treated with 10% foetal bovine serum for enzymatic stability. In kind it is ADME, Bos taurus. Conditions: cattle. In short, it runs like this: (§2)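 Conjugates at 20 μM in 10% FBS RPMI 1640 medium or 25% mouse serum (Hepes-stabilised, diluted in PBS, pH 7.1–7.4), incubated at 37 °C. Sampled to 168 h (FBS) or 48 h (serum); proteins precipitated with 10% DCA, PNA 6mer internal standard added. Analysed by C3 RP-HPLC at 60 °C; t1/2 from normalised full-length peak area versus time.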

Series [5] concerns BCL1. Kind of series: Inhibitory concentration against BCL1 cell proliferation in WST-1 assay; Range 10-20. Format: functional, Mus musculus. A digest of the protocol:
(§3)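 BCL1 cells, 2000 per well, grown in DMEM with 10% FBS at 37 °C and 5% CO2. Exposed to conjugate for 3 days, then viable cells read by WST-1 absorbance at 450 nm. Value is the concentration at which absorbance fell below 50% of untreated control; triplicates.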
On the technique in general: Formazan colour is commonly taken as a measure of viable cells.

Series [6] is described as follows: Half-life of the conjugate when treated with 25% murine serum for enzymatic stability. In kind it is ADME. Conditions: mouse. In short, it runs like this: as §2
The test system of series [7] is BCL1. Kind of series: Inhibitory concentration against BCL1 cell proliferation in WST-1 assay. In kind it is functional, Mus musculus. In short, it runs like this: as §3
Series [8] in a line: Half-life of the conjugate when treated with 25% murine serum for enzymatic stability; No data available. Format: ADME. Conditions: mouse. A digest of the protocol: as §2

Non-standard residues stand in square brackets, D forms with d. Residues, ends and D or L forms follow the SMILES beside them. Lys(Me2) = CN(C)CCCC[C@H](N)C(=O)O; hArg = N=C(N)NCCCC[C@H](N)C(=O)O; hLys = NCCCCC[C@H](N)C(=O)O; Nlys = NCCCCNCC(=O)O

With `NCCCC[C@@H](C=O)NC(=O)[C@H](CCCCN)NC(=O)[C@H](CCCCN)NOC(=O)[C@H](CCCN)NC(=O)[C@H](CCCCN)NC(=O)[C@H](CCCCN)NOC(=O)[C@H](CCCN)NC(=O)[C@H](CCCCN)NC(=O)[C@@H](N)CCCCN`, the UTC in series [1] worked out at 65%; in series [2], 94%; in series [3] it was 34%. The half-life in series [4] was above 7 days; in series [6], 1080 min. Also, the half-maximal inhibitory concentration (IC50) in series [5] was found to be 20 µM.
Consider `N=C(N)NCCCC[C@H](NC(=O)[C@H](CCCCNC(=N)N)NC(=O)[C@H](CCCCNC(=N)N)NC(=O)[C@H](CCCCNC(=N)N)NC(=O)[C@H](CCCCNC(=N)N)NC(=O)[C@H](CCCCNC(=N)N)NC(=O)[C@H](CCCCNC(=N)N)NC(=O)[C@@H](N)CCCCNC(=N)N)C(=O)N[C@H](C=O)CCCCN`, for which the figures for the UTC in series [1], in series [2] and in series [3] were 45%, 91% and 20%, respectively. Also, the half-life in series [4] was above 7 days; in series [6], 900 min. Further, in series [7], the “IC50 for cell proliferation” value was 5 µM.
As to `NCCCC[C@@H](C=O)NOC(=O)C(CCCN)NC(=O)[C@H](CCCCN)NOC(=O)C(CCCN)NC(=O)[C@H](CCCCN)NOC(=O)C(CCCN)NC(=O)[C@H](CCCCN)NOC(=O)C(CCCN)NC(=O)[C@@H](N)CCCCN` (stereo not given in full), the results for the UTC in series [1], in series [2] and in series [3] were 61%, 94% and 42%, respectively. Further, the half-life in series [4] is above 7 days. In addition, the T1/2 result in series [8] is recorded as “No data available”. For the same compound, the “IC50 for cell proliferation” value in series [7] came out at 5 µM.
As to `NCCCC[C@@H](C=O)NC(=O)[C@H](CCCCN)NC(=O)[C@@H](CCCCN)NC(=O)[C@H](CCCCN)NC(=O)[C@H](CCCCN)NC(=O)[C@@H](CCCCN)NC(=O)[C@H](CCCCN)NC(=O)[C@@H](N)CCCCN`, the UTC is 87% in series [1], 102% in series [2] and 62% in series [3]. Moreover, the half-life in series [4] is above 7 days; in series [6], above 2880 min. In series [5], the IC50 was found to be 20 µM.
Consider `NCCCC[C@@H](C=O)NOC(=O)[C@H](CCCN)NOC(=O)[C@H](CCCN)NC(=O)[C@H](CCCCN)NC(=O)[C@H](CCCCN)NC(=O)[C@H](CCCCN)NC(=O)[C@H](CCCCN)NOC(=O)[C@H](CCCN)NOC(=O)[C@@H](N)CCCN`, for which the half-life in series [4] is above 7 days. The T1/2 result in series [8] was “No data available”.
Take `NCCCC[C@@H](C=O)NOC(=O)C(CCCN)NOC(=O)C(CCCN)NC(=O)[C@H](CCCCN)NC(=O)[C@H](CCCCN)NC(=O)[C@H](CCCCN)NC(=O)[C@H](CCCCN)NOC(=O)C(CCCN)NOC(=O)C(N)CCCN` (stereo not given in full): the UTC in series [1] is 69%; in series [2], 97%; in series [3] it was 52%. Besides, the “IC50 for cell proliferation” value in series [7] turned out to be 5 µM.
For the compound `NCCCC[C@H](NC(=O)CN(CCCCN)C(=O)CN(CCCCN)C(=O)CN(CCCCN)C(=O)CN(CCCCN)C(=O)CN(CCCCN)C(=O)CN(CCCCN)C(=O)CN(CCCCN)C(=O)CN(CCCCN)C(=O)CN)C(=O)O` (H-G[Nlys][Nlys][Nlys][Nlys][Nlys][Nlys][Nlys][Nlys]K-OH), the UTC is 80% in series [1], 92% in series [2] and 56% in series [3]. For the same compound, the half-life in series [4] is above 7 days; in series [6], above 2880 min. In series [5], the IC50 stood at 20 µM.
`NCCCC[C@@H](C=O)NC(=O)[C@H](Cc1c[nH]cn1)NC(=O)[C@H](Cc1c[nH]cn1)NC(=O)[C@H](Cc1c[nH]cn1)NC(=O)[C@H](Cc1c[nH]cn1)NC(=O)[C@H](Cc1c[nH]cn1)NC(=O)[C@H](Cc1c[nH]cn1)NC(=O)[C@H](Cc1c[nH]cn1)NC(=O)[C@@H](N)Cc1c[nH]cn1` (H-HHHHHHHHK-aldehyde): the UTC was 74% in series [1], 81% in series [2] and 64% in series [3]. For the same compound, the half-life was above 7 days in series [4] and 2640 min in series [6]. In series [7], the “IC50 for cell proliferation” value was above 20 µM.
As to `NCCCC[C@@H](C=O)NC(=O)[C@H](Cc1c[nH]cn1)NC(=O)[C@H](CCCCN)NC(=O)[C@H](Cc1c[nH]cn1)NC(=O)[C@H](CCCCN)NC(=O)[C@H](Cc1c[nH]cn1)NC(=O)[C@H](CCCCN)NC(=O)[C@H](Cc1c[nH]cn1)NC(=O)[C@@H](N)CCCCN` (H-KHKHKHKHK-aldehyde), the UTC in series [1] stood at 87%; in series [2], 88%; in series [3] it was 73%. Further, the figures for the half-life in series [4] and in series [6] were above 7 days and 360 min, respectively. In addition, in series [7], the “IC50 for cell proliferation” value was above 20 µM.
In the case of `NCCCC[C@@H](C=O)NC(=O)[C@H](CCCCN)NC(=O)[C@H](CCCCN)NC(=O)[C@H](Cc1c[nH]cn1)NC(=O)[C@H](CCCCN)NC(=O)[C@H](CCCCN)NC(=O)[C@H](Cc1c[nH]cn1)NC(=O)[C@H](CCCCN)NC(=O)[C@@H](N)CCCCN` (H-KKHKKHKKK-aldehyde), the UTC in series [1] came out at 73%; in series [2] it was 86%; in series [3] it was 52%. The half-life in series [4] was above 7 days; in series [6] it was 360 min. The same compound yielded a concentration for half-maximal inhibition (IC50) in series [5] of 20 µM.
Take `CN(C)CCCC[C@H](NC(=O)[C@H](CCCCN)NC(=O)[C@H](CCCCN)NC(=O)[C@H](CCCCN(C)C)NC(=O)[C@H](CCCCN)NC(=O)[C@@H](N)CCCCN)C(=O)N[C@@H](CCCCN)C(=O)N[C@@H](CCCCN)C(=O)N[C@H](C=O)CCCCN` (H-KK[Lys(Me2)]KK[Lys(Me2)]KKK-aldehyde): the UTC was determined as 78% in series [1], 96% in series [2] and 41% in series [3]. The half-life in series [4] was above 7 days; in series [6] it was 1320 min. In addition, in series [7], the “IC50 for cell proliferation” value worked out at 5 µM.
Turning to `NCCCC[C@H](NC(=O)[C@H](CCCCN)NC(=O)[C@H](CCCCN)NC(=O)CN(CCCCN)C(=O)[C@H](CCCCN)NC(=O)[C@H](CCCCN)NC(=O)CN(CCCCN)C(=O)[C@H](CCCCN)NC(=O)[C@@H](N)CCCCN)C(=O)O` (H-KK[Nlys]KK[Nlys]KKK-OH), the UTC in series [1] stood at 88%; in series [2], 104%; in series [3], 60%. Besides, the half-life was above 7 days in series [4] and 1740 min in series [6]. For the same compound, in series [5], the IC50 turned out to be 20 µM.
On to `NCCCC[C@@H](C=O)NC(=O)[C@H](CCCCN)NC(=O)[C@H](CCCCN)NC(=O)[C@H](CCCCN=C(N)N)NC(=O)[C@H](CCCCN)NC(=O)[C@H](CCCCN)NC(=O)[C@H](CCCCN=C(N)N)NC(=O)[C@H](CCCCN)NC(=O)[C@@H](N)CCCCN` (H-KK[hArg]KK[hArg]KKK-aldehyde), for which the UTC in series [1] is 75%; in series [2] it was 92%; in series [3], 36%. The half-life in series [4] was above 7 days. Besides, the T1/2 result in series [8] is reported as “No data available”. For the same compound, in series [7], the “IC50 for cell proliferation” value worked out at 10 µM.
As for `NCCCCC[C@H](NC(=O)[C@H](CCCCN)NC(=O)[C@H](CCCCN)NC(=O)[C@H](CCCCCN)NC(=O)[C@H](CCCCN)NC(=O)[C@@H](N)CCCCN)C(=O)N[C@@H](CCCCN)C(=O)N[C@@H](CCCCN)C(=O)N[C@H](C=O)CCCCN` (H-KK[hLys]KK[hLys]KKK-aldehyde), the UTC in series [1] amounted to 61%; in series [2] it was 76%; in series [3], 31%. Further, the half-life in series [4] was above 7 days; in series [6] it was 600 min. The “IC50 for cell proliferation” value in series [7] is above 20 µM.
Consider `CN(C)CCCC[C@H](NC(=O)[C@H](CCCCN(C)C)NC(=O)[C@H](CCCCN(C)C)NC(=O)[C@H](CCCCN(C)C)NC(=O)[C@H](CCCCN(C)C)NC(=O)[C@H](CCCCN(C)C)NC(=O)[C@H](CCCCN(C)C)NC(=O)[C@@H](N)CCCCN(C)C)C(=O)N[C@H](C=O)CCCCN` (H-[Lys(Me2)][Lys(Me2)][Lys(Me2)][Lys(Me2)][Lys(Me2)][Lys(Me2)][Lys(Me2)][Lys(Me2)]K-aldehyde), for which the UTC in series [1] was determined as 89%; in series [2] it was 94%; in series [3] it was 71%. Further, the half-life was above 7 days in series [4] and above 2880 min in series [6]. For the same compound, in series [7], the “IC50 for cell proliferation” value stood at 10 µM.
`NCCCCC[C@H](NC(=O)[C@H](CCCCCN)NC(=O)[C@H](CCCCN)NC(=O)[C@H](CCCCN)NC(=O)[C@H](CCCCN)NC(=O)[C@H](CCCCN)NC(=O)[C@H](CCCCCN)NC(=O)[C@@H](N)CCCCCN)C(=O)N[C@H](C=O)CCCCN` (H-[hLys][hLys]KKKK[hLys][hLys]K-aldehyde): the UTC in series [1] is 66%; in series [2], 86%; in series [3], 34%. This compound had a half-life in series [4] of 5 days. In addition, the “IC50 for cell proliferation” value in series [7] is above 20 µM.
`NCCCCC[C@H](NC(=O)[C@H](CCCCCN)NC(=O)[C@H](CCCCCN)NC(=O)[C@H](CCCCCN)NC(=O)[C@H](CCCCCN)NC(=O)[C@H](CCCCCN)NC(=O)[C@H](CCCCCN)NC(=O)[C@@H](N)CCCCCN)C(=O)N[C@H](C=O)CCCCN` (H-[hLys][hLys][hLys][hLys][hLys][hLys][hLys][hLys]K-aldehyde): the UTC in series [1] stood at 65%; in series [2] it was 87%; in series [3], 31%. Moreover, the values for the half-life in series [4] and in series [6] were above 7 days and 1020 min, respectively. Further, in series [7], the “IC50 for cell proliferation” value was determined as 10 µM.

Broadly, the half-life is how long it takes for the measured level to halve. The IC50 is the concentration that inhibits the measured activity by half.
